The source made the active and inactive calls. The rule behind the calls is not given here.
How the values were obtained:
Mus musculus [1] = assay: Antidepressant activity in C57BL/6J mouse assessed as average force at 10 mg/kg, ip measured over 6 mins by tail suspension test (reference value: 0.281 +/- 0.018 to 0.359 +/- 0.027 N); type: functional
Mus musculus [2] = assay: Antidepressant activity in C57BL/6J mouse assessed as number of events at […] mg/kg, ip measured over 6 mins by tail suspension test (reference value: 1325.1 +/- 77.8 to 1773.4 +/- 109.9); type: functional
Mus musculus [3] = assay: Antidepressant activity in C57BL/6J mouse assessed as number of events at […], ip measured over 6 mins by tail suspension test (reference value: 1325.1 +/- 77.8 to 1773.4 +/- 109.9); type: functional
Mus musculus [4] = assay: Antidepressant activity in C57BL/6J mouse assessed as number of events at 5 mg/kg, ip measured over 6 mins by tail suspension test (reference value: 1325.1 +/- 77.8 to 1773.4 +/- 109.9); type: functional
Mus musculus [5] = assay: Antidepressant activity in C57BL/6J mouse assessed as number of events at 10 mg/kg, ip measured over 6 mins by tail suspension test (reference value: 1325.1 +/- 77.8 to 1773.4 +/- 109.9); type: functional
Mus musculus [6] = assay: Antidepressant activity in C57BL/6J mouse assessed as immobility time at […] mg/kg, ip measured over 6 mins by tail suspension test (reference value: 160.7 +/- 12 to 170.6 +/- 9 sec); type: functional
Mus musculus [7] = assay: Antidepressant activity in C57BL/6J mouse assessed as immobility time at […], ip measured over 6 mins by tail suspension test (reference value: 160.7 +/- 12 to 170.6 +/- 9 sec); type: functional
Mus musculus [8] = assay: Antidepressant activity in C57BL/6J mouse assessed as immobility time at 5 mg/kg, ip measured over 6 mins by tail suspension test (reference value: 160.7 +/- 12 to 170.6 +/- 9 sec); type: functional
Mus musculus [9] = assay: Antidepressant activity in C57BL/6J mouse assessed as immobility time at 10 mg/kg, ip measured over 6 mins by tail suspension test (reference value: 160.7 +/- 12 to 170.6 +/- 9 sec); type: functional
Mus musculus [10] = assay: Antidepressant activity in albino Swiss mouse assessed as decrease in immobility time at 10 mg/kg, ip by forced swim test; type: functional
Mus musculus [11] = assay: Toxicity in ip dosed albino Swiss mouse assessed as effect on spontaneous locomotory activity at MED measured over 2 to 6 mins; type: organism-based; settings: in vivo
How it was run: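 Male Albino Swiss mice (22–28 g) received drug i.p. 60 min before testing, in 1% aqueous Tween 80 or distilled water. Each mouse was habituated alone in a plastic cage for 30 min, then ambulation was counted from 2 to 6 min. Groups of 6–10 animals, each used once.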

Mus musculus [12] = assay: Antidepressant activity in ip dosed C57BL/6J mouse assessed as reduction in immobility time of mouse by tail suspension test; type: functional; settings: read-out: MED
Rattus norvegicus = assay: Antidepressant activity in ip dosed Wistar rat assessed as reduction in immobility time of rat by forced swim test; type: functional
How it was run: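 Male Wistar rats (220-250 g), ip injection 30 min before test. Day 1: 15-min pre-swim in a cylinder with 15 cm of water at 25 °C, then drying under a lamp. Next day: total immobility recorded over the whole 5-min test, with fresh water for each rat.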

Mus musculus [13] = assay: Anxiolytic activity in ip dosed albino Swiss mouse assessed as increase in number of shocks accepted measured over 1 min, 15 secs by four plates test; type: functional; settings: read-out: MED
How it was run: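 Male Albino Swiss mice, ip injection 60 min before test. Four-plate cage; after 15 s of habituation, each plate-to-plate crossing during a 1-min session is punished with a 0.8 mA, 0.5 s foot shock, followed by a 3-s shock-free interval. Number of shocks accepted is counted.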

Mus musculus [14] = assay: Toxicity in ip dosed C57BL/6J mouse assessed as effect on spontaneous locomotory activity at MED measured over 6 mins; type: organism-based; settings: in vivo, 0.1 h
How it was run: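 Mice habituated 30 min in individual cages, then ambulation counted over a period matching each behavioural test: 6 min for the tail suspension test and 1 min 15 s for the four-plate test. Compounds given ip at the active doses.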

Mus musculus [15] = assay: Toxicity in ip dosed C57BL/6J mouse assessed as effect on spontaneous locomotory activity at MED measured over 1 min 15 secs; type: organism-based; settings: in vivo
Mus musculus [16] = assay: Antidepressant activity in C57BL/6J mouse assessed as average force at […] mg/kg, ip measured over 6 mins by tail suspension test (reference value: 0.281 +/- 0.018 to 0.359 +/- 0.027 N); type: functional
Mus musculus [17] = assay: Antidepressant activity in C57BL/6J mouse assessed as average force at […], ip measured over 6 mins by tail suspension test (reference value: 0.281 +/- 0.018 to 0.359 +/- 0.027 N); type: functional
Mus musculus [18] = assay: Antidepressant activity in C57BL/6J mouse assessed as average force at 5 mg/kg, ip measured over 6 mins by tail suspension test (reference value: 0.281 +/- 0.018 to 0.359 +/- 0.027 N); type: functional
Mus musculus [19] = assay: Antidepressant activity in C57BL/6J mouse assessed as average force at 20 mg/kg, ip measured over 6 mins by tail suspension test (reference value: 0.281 +/- 0.018 to 0.359 +/- 0.027 N); type: functional
Mus musculus [20] = assay: Antidepressant activity in C57BL/6J mouse assessed as average force at 40 mg/kg, ip measured over 6 mins by tail suspension test (reference value: 0.281 +/- 0.018 to 0.359 +/- 0.027 N); type: functional
Mus musculus [21] = assay: Antidepressant activity in C57BL/6J mouse assessed as number of events at 20 mg/kg, ip measured over 6 mins by tail suspension test (reference value: 1325.1 +/- 77.8 to 1773.4 +/- 109.9); type: functional
Mus musculus [22] = assay: Antidepressant activity in C57BL/6J mouse assessed as number of events at 40 mg/kg, ip measured over 6 mins by tail suspension test (reference value: 1325.1 +/- 77.8 to 1773.4 +/- 109.9); type: functional
Mus musculus [23] = assay: Antidepressant activity in C57BL/6J mouse assessed as immobility time at 20 mg/kg, ip measured over 6 mins by tail suspension test (reference value: 160.7 +/- 12 to 170.6 +/- 9 sec); type: functional
Mus musculus [24] = assay: Antidepressant activity in C57BL/6J mouse assessed as immobility time at 40 mg/kg, ip measured over 6 mins by tail suspension test (reference value: 160.7 +/- 12 to 170.6 +/- 9 sec); type: functional
Mus musculus [25] = assay: Antidepressant activity in ip dosed albino Swiss mouse assessed as decrease in immobility time by forced swim test; type: functional, organism-based

## CC1CCN(CC[C@H]2CCCN2S(=O)(=O)c2cccc(O)c2)CC1
Mus musculus [1]
  Activity: 0.311 N
Mus musculus [2]
  Activity: 1764.8
Mus musculus [3]
  Activity: 1467.1
Mus musculus [4]
  Activity: 1604.7
Mus musculus [5]
  Activity: 1600.1
Mus musculus [6]
  Time: 139.5 s
Mus musculus [7]
  Time: 151 s
Mus musculus [8]
  Time: 170.6 s
Mus musculus [9]
  Time: 186.1 s
Mus musculus [10]
  inhibition in vivo at 10 mg/kg: 31%
Mus musculus [11]
  Activity: Non-toxic
Mus musculus [12]
  minimal effective dose: 2.5 mg/kg
Rattus norvegicus; read-out: MED
  minimal effective dose: 1.25 mg/kg
Mus musculus [13]
  minimal effective dose: 1 mg/kg
Mus musculus [14]
  Activity: Non-toxic
Mus musculus [15]
  Activity: Non-toxic
Mus musculus [16]
  Activity: 0.396 N
Mus musculus [17]
  Activity: 0.449 N
Mus musculus [18]
  Activity: 0.363 N

## CN(C)CCCC1(c2ccc(F)cc2)OCc2cc(C#N)ccc21 (centres undefined) [CITALOPRAM]
Mus musculus [1]
  Activity: 0.318 N
Mus musculus [19]
  Activity: 0.381 N
Mus musculus [20]
  Activity: 0.398 N
Mus musculus [5]
  Activity: 1820.1
Mus musculus [21]
  Activity: 1961.3
Mus musculus [22]
  Activity: 2053.1
Mus musculus [9]
  Time: 148.7 s
Mus musculus [23]
  Time: 103 s
Mus musculus [24]
  Time: 95.5 s
Mus musculus [25]
  inhibition: Dose-dependent effect
Mus musculus [11]
  Activity: Non-toxic
Mus musculus [12]
  minimal effective dose: 20 mg/kg
Rattus norvegicus
  MED: inactive
Mus musculus [14]
  Activity: Non-toxic
Mus musculus [15]
  Activity: Non-toxic
